This experiment concerns the target T1, B31 DBPA (Borreliella burgdorferi, UniProt O50917).
T1 sequence (O50917 24-191): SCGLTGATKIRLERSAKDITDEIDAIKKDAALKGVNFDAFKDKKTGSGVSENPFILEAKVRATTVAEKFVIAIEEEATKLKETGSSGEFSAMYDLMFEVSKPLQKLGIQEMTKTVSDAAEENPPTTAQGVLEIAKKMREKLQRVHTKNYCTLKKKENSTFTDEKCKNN
The experiment is described as follows: NMR control titration for non-specific TEMPO-DBPA interactions. It counts as binding, Borrelia burgdorferi. The note with it: similar protein-to-ligand ratios as TEMPO-labeled heparin dp6. In outline: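 Samples of 400 μL held 150 to 200 μM ¹⁵N-labelled B31 WT DBPA in 50 mM NaH₂PO₄, pH 6.5, 150 mM NaCl. The DBPA construct was a His-tagged fusion expressed in E. coli BL21(DE3) in M9 medium, Ni-affinity purified and cleaved with USP2. Amide ¹H transverse relaxation was measured with delays of 1, 4.5, 8, 11.5, 15 and 18.5 ms.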

As to `CC1(C)CC(N)CC(C)(C)N1[O]` [4-amino-TEMPO], the “changes in transverse relaxation rates of the protein” value is “no significant changes”.

These data come from PMC3896217 (Biochemistry, 2013).
